What follows are compounds tested against T1, C-X-C chemokine receptor type 4 (Homo sapiens, UniProt P61073) (assay: Displacement of [125I]-CXCL12 from HA-tagged human recombinant CXCR4 expressed in HEK293 cells incubated for 1 hr by gamma-radiation counting analysis). Conditions: not given.
T1 sequence (P61073 whole entry): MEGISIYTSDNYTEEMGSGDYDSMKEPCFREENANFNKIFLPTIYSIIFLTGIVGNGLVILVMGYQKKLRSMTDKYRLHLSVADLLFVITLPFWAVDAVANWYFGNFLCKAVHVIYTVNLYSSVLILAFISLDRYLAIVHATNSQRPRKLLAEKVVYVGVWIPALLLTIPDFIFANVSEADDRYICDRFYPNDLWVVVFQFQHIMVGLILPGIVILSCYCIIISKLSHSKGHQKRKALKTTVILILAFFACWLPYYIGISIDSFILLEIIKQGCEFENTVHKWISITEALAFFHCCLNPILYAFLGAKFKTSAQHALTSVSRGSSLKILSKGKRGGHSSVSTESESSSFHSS
Type: cell-based
An IC50 of 95 nM was found for `CC(C)C[C@H](NC(=O)[C@H](CO)NC(=O)[C@@H](N)C(C)C)C(=O)N[C@@H](CO)C(=O)N[C@@H](Cc1ccc(O)cc1)C(=O)N[C@@H](CCCNC(=N)N)C(=O)N[C@@H](CO)C(=O)N[C@@H](C)C(=O)NCCCC[C@H](NC(=O)[C@@H]1CSSC[C@H](NC(=O)[C@H](Cc2ccc3ccccc3c2)NC(=O)[C@H](CCCNC(=N)N)NC(=O)[C@@H](N)CCCNC(=N)N)C(=O)N[C@@H](Cc2ccc(O)cc2)C(=O)N[C@@H](CCCNC(=N)N)C(=O)N[C@@H](CCCCN)C(=O)N[C@H](CCCCN)C(=O)N2CCC[C@H]2C(=O)N[C@@H](Cc2ccc(O)cc2)C(=O)N[C@@H](CCCNC(=N)N)C(=O)N[C@@H](CCCNC(=N)N)C(=O)N1)C(=O)O` in this work. An IC50 of 678 nM was found for `CC(C)C[C@H](NC(=O)[C@H](CO)NC(=O)[C@H](Cc1ccccc1)N(C)C(=O)[C@@H]1CCCN1C(=O)[C@@H](N)CCCCN)C(=O)N[C@@H](CO)C(=O)N[C@@H](Cc1ccc(O)cc1)C(=O)N[C@@H](CCCNC(=N)N)C(=O)N[C@@H](CO)C(=O)N[C@@H](C)C(=O)NCCCC[C@H](NC(=O)[C@@H]1CSSC[C@H](NC(=O)[C@H](Cc2ccc3ccccc3c2)NC(=O)[C@H](CCCNC(=N)N)NC(=O)[C@@H](N)CCCNC(=N)N)C(=O)N[C@@H](Cc2ccc(O)cc2)C(=O)N[C@@H](CCCNC(=N)N)C(=O)N[C@@H](CCCCN)C(=O)N[C@H](CCCCN)C(=O)N2CCC[C@H]2C(=O)N[C@@H](Cc2ccc(O)cc2)C(=O)N[C@@H](CCCNC(=N)N)C(=O)N[C@@H](CCCNC(=N)N)C(=O)N1)C(=O)O` in this work. An IC50 of 437 nM was found for `CC(C)C[C@H](NC(=O)[C@H](CO)NC(=O)[C@@H](NC(=O)[C@@H]1CCCN1C(=O)[C@@H](N)CCCCN)C(C)C)C(=O)N[C@@H](CO)C(=O)N[C@@H](Cc1ccc(O)cc1)C(=O)NCCOCCOCCOCCC(=O)NCCCC[C@H](NC(=O)[C@@H]1CSSC[C@H](NC(=O)[C@H](Cc2ccc3ccccc3c2)NC(=O)[C@H](CCCNC(=N)N)NC(=O)[C@@H](N)CCCNC(=N)N)C(=O)N[C@@H](Cc2ccc(O)cc2)C(=O)N[C@@H](CCCNC(=N)N)C(=O)N[C@@H](CCCCN)C(=O)N[C@H](CCCCN)C(=O)N2CCC[C@H]2C(=O)N[C@@H](Cc2ccc(O)cc2)C(=O)N[C@@H](CCCNC(=N)N)C(=O)N[C@@H](CCCNC(=N)N)C(=O)N1)C(=O)O` in this work. An IC50 of 548 nM was found for `CC(C)C[C@H](NC(=O)[C@H](CO)NC(=O)[C@@H](NC(=O)[C@@H]1CCCN1)C(C)C)C(=O)N[C@@H](CO)C(=O)N[C@@H](Cc1ccc(O)cc1)C(=O)N[C@@H](CCCNC(=N)N)C(=O)N[C@@H](CO)C(=O)N[C@@H](C)C(=O)NCCCC[C@H](NC(=O)[C@@H]1CSSC[C@H](NC(=O)[C@H](Cc2ccc3ccccc3c2)NC(=O)[C@H](CCCNC(=N)N)NC(=O)[C@@H](N)CCCNC(=N)N)C(=O)N[C@@H](Cc2ccc(O)cc2)C(=O)N[C@@H](CCCNC(=N)N)C(=O)N[C@@H](CCCCN)C(=O)N[C@H](CCCCN)C(=O)N2CCC[C@H]2C(=O)N[C@@H](Cc2ccc(O)cc2)C(=O)N[C@@H](CCCNC(=N)N)C(=O)N[C@@H](CCCNC(=N)N)C(=O)N1)C(=O)O` in this work. An IC50 of 171 nM was found for `CC(C)[C@H](NC(=O)[C@@H]1CCCN1C(=O)[C@@H](N)CCCCN)C(=O)N[C@@H](CO)C(=O)N[C@@H](C)C(=O)N[C@@H](CO)C(=O)N[C@@H](Cc1ccc(O)cc1)C(=O)N[C@@H](CCCNC(=N)N)C(=O)N[C@@H](CO)C(=O)N[C@@H](C)C(=O)NCCCC[C@H](NC(=O)[C@@H]1CSSC[C@H](NC(=O)[C@H](Cc2ccc3ccccc3c2)NC(=O)[C@H](CCCNC(=N)N)NC(=O)[C@@H](N)CCCNC(=N)N)C(=O)N[C@@H](Cc2ccc(O)cc2)C(=O)N[C@@H](CCCNC(=N)N)C(=O)N[C@@H](CCCCN)C(=O)N[C@H](CCCCN)C(=O)N2CCC[C@H]2C(=O)N[C@@H](Cc2ccc(O)cc2)C(=O)N[C@@H](CCCNC(=N)N)C(=O)N[C@@H](CCCNC(=N)N)C(=O)N1)C(=O)O` in this work. An IC50 of 282 nM was found for `CC(C)C[C@H](NC(=O)[C@H](CO)NC(=O)[C@@H](NC(=O)[C@@H]1CCCN1C(=O)[C@H](C)N)C(C)C)C(=O)N[C@@H](CO)C(=O)N[C@@H](Cc1ccc(O)cc1)C(=O)N[C@@H](CCCNC(=N)N)C(=O)N[C@@H](CO)C(=O)N[C@@H](C)C(=O)NCCCC[C@H](NC(=O)[C@@H]1CSSC[C@H](NC(=O)[C@H](Cc2ccc3ccccc3c2)NC(=O)[C@H](CCCNC(=N)N)NC(=O)[C@@H](N)CCCNC(=N)N)C(=O)N[C@@H](Cc2ccc(O)cc2)C(=O)N[C@@H](CCCNC(=N)N)C(=O)N[C@@H](CCCCN)C(=O)N[C@H](CCCCN)C(=O)N2CCC[C@H]2C(=O)N[C@@H](Cc2ccc(O)cc2)C(=O)N[C@@H](CCCNC(=N)N)C(=O)N[C@@H](CCCNC(=N)N)C(=O)N1)C(=O)O` in this work. An IC50 of 267 nM was found for `CCCC[C@H](N)C(=O)N1CCC[C@H]1C(=O)N[C@H](C(=O)N[C@@H](CO)C(=O)N[C@@H](CC(C)C)C(=O)N[C@@H](CO)C(=O)N[C@@H](Cc1ccc(O)cc1)C(=O)N[C@@H](CCCNC(=N)N)C(=O)N[C@@H](CO)C(=O)N[C@@H](C)C(=O)NCCCC[C@H](NC(=O)[C@@H]1CSSC[C@H](NC(=O)[C@H](Cc2ccc3ccccc3c2)NC(=O)[C@H](CCCNC(=N)N)NC(=O)[C@@H](N)CCCNC(=N)N)C(=O)N[C@@H](Cc2ccc(O)cc2)C(=O)N[C@@H](CCCNC(=N)N)C(=O)N[C@@H](CCCCN)C(=O)N[C@H](CCCCN)C(=O)N2CCC[C@H]2C(=O)N[C@@H](Cc2ccc(O)cc2)C(=O)NC(CCCNC(=N)N)C(=O)N[C@@H](CCCNC(=N)N)C(=O)N1)C(=O)O)C(C)C` (stereo not given in full) in this work. An IC50 of 127 nM was found for `CC(C)C[C@H](NC(=O)[C@H](CO)NC(=O)[C@H](C(C)C)N(C)C(=O)[C@@H]1CCCN1C(=O)[C@@H](N)CCCCN)C(=O)N[C@@H](CO)C(=O)N[C@@H](Cc1ccc(O)cc1)C(=O)N[C@@H](CCCNC(=N)N)C(=O)N[C@@H](CO)C(=O)N[C@@H](C)C(=O)NCCCC[C@H](NC(=O)[C@@H]1CSSC[C@H](NC(=O)[C@H](Cc2ccc3ccccc3c2)NC(=O)[C@H](CCCNC(=N)N)NC(=O)[C@@H](N)CCCNC(=N)N)C(=O)N[C@@H](Cc2ccc(O)cc2)C(=O)N[C@@H](CCCNC(=N)N)C(=O)N[C@@H](CCCCN)C(=O)N[C@H](CCCCN)C(=O)N2CCC[C@H]2C(=O)N[C@@H](Cc2ccc(O)cc2)C(=O)N[C@@H](CCCNC(=N)N)C(=O)N[C@@H](CCCNC(=N)N)C(=O)N1)C(=O)O` in this work. An IC50 of 353 nM was found for `CC(C)C[C@H](NC(=O)[C@H](CO)NC(=O)[C@@H](NC(=O)[C@H](C)NC(=O)[C@@H](N)CCCCN)C(C)C)C(=O)N[C@@H](CO)C(=O)N[C@@H](Cc1ccc(O)cc1)C(=O)N[C@@H](CCCNC(=N)N)C(=O)N[C@@H](CO)C(=O)N[C@@H](C)C(=O)NCCCC[C@H](NC(=O)[C@@H]1CSSC[C@H](NC(=O)[C@H](Cc2ccc3ccccc3c2)NC(=O)[C@H](CCCNC(=N)N)NC(=O)[C@@H](N)CCCNC(=N)N)C(=O)N[C@@H](Cc2ccc(O)cc2)C(=O)N[C@@H](CCCNC(=N)N)C(=O)N[C@@H](CCCCN)C(=O)N[C@H](CCCCN)C(=O)N2CCC[C@H]2C(=O)N[C@@H](Cc2ccc(O)cc2)C(=O)N[C@@H](CCCNC(=N)N)C(=O)N[C@@H](CCCNC(=N)N)C(=O)N1)C(=O)O` in this work. An IC50 of 222 nM was found for `CC(C)C[C@H](NC(=O)[C@H](CO)NC(=O)[C@@H](NC(=O)[C@@H]1Cc2ccccc2CN1C(=O)[C@@H](N)CCCCN)C(C)C)C(=O)N[C@@H](CO)C(=O)N[C@@H](Cc1ccc(O)cc1)C(=O)N[C@@H](CCCNC(=N)N)C(=O)N[C@@H](CO)C(=O)N[C@@H](C)C(=O)NCCCC[C@H](NC(=O)[C@@H]1CSSC[C@H](NC(=O)[C@H](Cc2ccc3ccccc3c2)NC(=O)[C@H](CCCNC(=N)N)NC(=O)[C@@H](N)CCCNC(=N)N)C(=O)N[C@@H](Cc2ccc(O)cc2)C(=O)N[C@@H](CCCNC(=N)N)C(=O)N[C@@H](CCCCN)C(=O)N[C@H](CCCCN)C(=O)N2CCC[C@H]2C(=O)N[C@@H](Cc2ccc(O)cc2)C(=O)N[C@@H](CCCNC(=N)N)C(=O)N[C@@H](CCCNC(=N)N)C(=O)N1)C(=O)O` in this work. An IC50 of 137 nM was found for `CC(C)C[C@H](NC(=O)[C@H](CO)NC(=O)[C@@H](NC(=O)C1(NC(=O)[C@@H](N)CCCCN)Cc2ccccc2C1)C(C)C)C(=O)N[C@@H](CO)C(=O)N[C@@H](Cc1ccc(O)cc1)C(=O)N[C@@H](CCCNC(=N)N)C(=O)N[C@@H](CO)C(=O)N[C@@H](C)C(=O)NCCCC[C@H](NC(=O)[C@@H]1CSSC[C@H](NC(=O)[C@H](Cc2ccc3ccccc3c2)NC(=O)[C@H](CCCNC(=N)N)NC(=O)[C@@H](N)CCCNC(=N)N)C(=O)N[C@@H](Cc2ccc(O)cc2)C(=O)N[C@@H](CCCNC(=N)N)C(=O)N[C@@H](CCCCN)C(=O)N[C@H](CCCCN)C(=O)N2CCC[C@H]2C(=O)N[C@@H](Cc2ccc(O)cc2)C(=O)N[C@@H](CCCNC(=N)N)C(=O)N[C@@H](CCCNC(=N)N)C(=O)N1)C(=O)O` in this work. An IC50 of 230 nM was found for `CC(C)C[C@H](NC(=O)[C@H](CO)NC(=O)[C@@H](NC(=O)[C@@H]1CCCN1C(=O)[C@@H](N)CCCCN)C(C)C)C(=O)N[C@@H](CO)C(=O)N[C@@H](C)C(=O)N[C@@H](CCCNC(=N)N)C(=O)N[C@@H](CO)C(=O)N[C@@H](C)C(=O)NCCCC[C@H](NC(=O)[C@@H]1CSSC[C@H](NC(=O)[C@H](Cc2ccc3ccccc3c2)NC(=O)[C@H](CCCNC(=N)N)NC(=O)[C@@H](N)CCCNC(=N)N)C(=O)N[C@@H](Cc2ccc(O)cc2)C(=O)N[C@@H](CCCNC(=N)N)C(=O)N[C@@H](CCCCN)C(=O)N[C@H](CCCCN)C(=O)N2CCC[C@H]2C(=O)N[C@@H](Cc2ccc(O)cc2)C(=O)N[C@@H](CCCNC(=N)N)C(=O)N[C@@H](CCCNC(=N)N)C(=O)N1)C(=O)O` in this work.

Same assay, conditions: hek293
An IC50 of 151 nM was found for `CC(C)C[C@H](NC(=O)[C@H](CO)NC(=O)[C@@H](NC(=O)[C@H]1CCCN1C(=O)[C@@H](N)CCCCN)C(C)C)C(=O)N[C@@H](CO)C(=O)N[C@@H](Cc1ccc(O)cc1)C(=O)N[C@@H](CCCNC(=N)N)C(=O)N[C@@H](CO)C(=O)N[C@@H](C)C(=O)NCCCC[C@H](NC(=O)[C@@H]1CSSC[C@H](NC(=O)[C@H](Cc2ccc3ccccc3c2)NC(=O)[C@H](CCCNC(=N)N)NC(=O)[C@@H](N)CCCNC(=N)N)C(=O)N[C@@H](Cc2ccc(O)cc2)C(=O)N[C@@H](CCCNC(=N)N)C(=O)N[C@@H](CCCCN)C(=O)N[C@H](CCCCN)C(=O)N2CCC[C@H]2C(=O)N[C@@H](Cc2ccc(O)cc2)C(=O)N[C@@H](CCCNC(=N)N)C(=O)N[C@@H](CCCNC(=N)N)C(=O)N1)C(=O)O` in this work.

These compounds were tested against T1, C-X-C chemokine receptor type 4 (assay: Agonist activity at HA-tagged human CXCR4 receptor expressed in HEK293 cells co-transfected with Galphai1-91-RlucII, Gbeta1, and GFP10-G-gamma1 incubated for 7 mins by Galpha1 protein activation-based BRET assay). Conditions: not given.
Type: cell-based
How it was run: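 HEK293 cells (3 × 10^6 per 100 mm dish) co-transfected via polyethylenimine with HA-hCXCR4 plus Gαi1-91-RlucII, Gβ1, GFP10-Gγ1; replated at 24 h, 100 000 cells/well. At 48 h, washed in HBSS/0.1% BSA, exposed to ligand 10−12 to 10−5 M for 7 min, then coelenterazine-400A 5 μM final; BRET2 515/400 nm ratio. EC50 (Gαi dissociation) and Emax from three experiments in triplicate.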
An EC50 of 61 nM and an Emax of 24% were found for `CC(C)C[C@H](NC(=O)[C@H](CO)NC(=O)[C@@H](NC(=O)[C@@H]1CCCN1C(=O)[C@@H](N)CCCCN)C(C)C)C(=O)N[C@@H](CO)C(=O)N[C@@H](Cc1ccc(O)cc1)C(=O)NCCOCCOCCOCCC(=O)NCCCC[C@H](NC(=O)[C@@H]1CSSC[C@H](NC(=O)[C@H](Cc2ccc3ccccc3c2)NC(=O)[C@H](CCCNC(=N)N)NC(=O)[C@@H](N)CCCNC(=N)N)C(=O)N[C@@H](Cc2ccc(O)cc2)C(=O)N[C@@H](CCCNC(=N)N)C(=O)N[C@@H](CCCCN)C(=O)N[C@H](CCCCN)C(=O)N2CCC[C@H]2C(=O)N[C@@H](Cc2ccc(O)cc2)C(=O)N[C@@H](CCCNC(=N)N)C(=O)N[C@@H](CCCNC(=N)N)C(=O)N1)C(=O)O` in this work.

Source: ChEMBL document CHEMBL3860039, “Structure-Activity Relationship and Signaling of New Chimeric CXCR4 Agonists” (J Med Chem, 2016)
